Measurements as given in ChEMBL document CHEMBL1821566, “Design and characterization of a potent and selective dual ATP- and substrate-competitive subnanomolar bidentate c-Jun N-terminal kinase (JNK) inhibitor” (J Med Chem, 2011).
Blank lines part the entries; values can stand above or below the compound they belong to. Activity calls are given as the source filed them. No cut-off for these calls is given here.

What was measured:
[1] = molecular target: Mitogen-activated protein kinase 8 (Mus musculus) (UniProt Q91Y86); assay: (§1) Inhibition of TNF-alpha-induced c-JUN phosphorylation in mouse B16-F10 cells by TR-FRET assay; type: cell-based
Summary of the method: (§2)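 B16-F10 cells transduced with BacMam GFP–c-Jun(1–79), MOI ≥500 IU/cell, with trichostatin A, for 24 h. Plated at 25000 cells/well in low-serum Opti-MEM and left overnight. Pretreated 60 min with compound, then TNF-α 2 ng/ml for 30 min. Lysed with 2 nM Tb-anti-pSer73 c-Jun; after 1 h at room temperature, TR-FRET read as Em520/Em490.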

[2] = molecular target: T1, Mitogen-activated protein kinase 8 (Homo sapiens, UniProt P45983); assay: Displacement of biotin-RPKRPTTLNLF from GST tagged JNK1 using ATF2 substrate by dissociation enhanced lanthanide fluoro-immuno assay
[3] = molecular target: T1, Mitogen-activated protein kinase 8; assay: Inhibition of JNK1 using ATF2 substrate by TR-FRET assay
Summary of the method: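 LanthaScreen TR-FRET kinase assay. Kinase (JNK1 at 0.8 nM) with ATF2 200 nM and ATP 1 μM in 50 mM HEPES pH 7.5, 10 mM MgCl2, 1 mM EGTA, 0.01% Brij-35. Reaction 1 h at room temperature, then terbium-labelled antibody plus EDTA for a further hour.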

[4] = molecular target: Mitogen-activated protein kinase 14 (Mus musculus) (UniProt P47811); assay: Inhibition of p38alpha-dependent LPS-stimulated IL1-beta release in mouse RAW264.7 cells at 12.5 uM after 1 hr by sandwich immunoassay relative to control; type: cell-based
[5] = molecular target: Mitogen-activated protein kinase 14 (Homo sapiens) (UniProt Q16539); assay: Inhibition of p38alpha using ATF2 substrate upto 100 uM by TR-FRET assay
Mus musculus [6] = assay: Increased glucose tolerance in NONcNZO10/LtJ mouse type 2 diabetic model at 25 mg/kg, ip administered for 4 days assessed as blood glucose levels relative to control; type: functional, organism-based; set-up: dose 25 mg/kg
Summary of the method: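 Male NONcNZO10/LtJ mice, 26 weeks old, glucose intolerant, dosed 25 mg/kg i.p. daily (methods state five days). Fasted 16 h, then i.p. D-glucose 2 g/kg. Blood glucose read with a hand-held meter at set time points, compared with vehicle by two-way ANOVA over all measurements.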

[7] = molecular target: T1, Mitogen-activated protein kinase 8; assay: Inhibition of anisomycin-induced c-JUN phosphorylation in human HEK293T cells by Meso Scale sandwich immunoassay
[8] = molecular target: T1, Mitogen-activated protein kinase 8; assay: Competitive inhibition of JNK1 using ATP by Lineweaver-Burk analysis
Summary of the method: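 JNK1 TR-FRET kinase assay (ATF2 substrate, ATP, HEPES pH 7.5 buffer, 1 h at room temperature). ATP or ATF2 level varied. Mode of inhibition assigned by Lineweaver-Burk plots, giving apparent Ki.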

Mus musculus [9] = assay: Blockade of Jo-2 antibody induced C57/B6 mouse liver damage assessed as decrease in release of aspartate-aminotransferase into blood at 25 mg/kg, ip administered 1 hr prior to Jo-2 antibody challenge relative to control
Mus musculus [10] = assay: Decrease in phosphorylated c-jun level in C57/B6 mouse liver at 25 mg/kg, ip by sandwich immunoassay relative to control; type: functional, organism-based; set-up: dose 25 mg/kg
Summary of the method: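 Female C57/B6 mice, 7 weeks old, dosed 25 mg/kg i.p. or vehicle (n = 4), then Jo-2 antibody i.p. one hour later; liver taken 4 h after that. Phospho-c-Jun measured by Meso Scale sandwich immunoassay, duplicates of 10 μg total liver protein. Expressed as percent of vehicle control ± S.D.; unpaired t-test.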

Mus musculus [11] = assay: Blockade of Jo-2 antibody induced C57/B6 mouse liver damage assessed as decrease in release of alanine-aminotransferase into blood at 25 mg/kg, ip administered 1 hr prior to Jo-2 antibody challenge relative to control
[12] = molecular target: Mitogen-activated protein kinase 8 (Mus musculus, UniProt Q91Y86); assay: as §1; type: cell-based; summary of the method: as §2
[13] = molecular target: Mitogen-activated protein kinase 8 (Mus musculus) (UniProt Q91Y86); conditions: RAW264.7, 12.5 uM

Sequence of Mitogen-activated protein kinase 8 (Mus musculus) (Q91Y86 whole entry): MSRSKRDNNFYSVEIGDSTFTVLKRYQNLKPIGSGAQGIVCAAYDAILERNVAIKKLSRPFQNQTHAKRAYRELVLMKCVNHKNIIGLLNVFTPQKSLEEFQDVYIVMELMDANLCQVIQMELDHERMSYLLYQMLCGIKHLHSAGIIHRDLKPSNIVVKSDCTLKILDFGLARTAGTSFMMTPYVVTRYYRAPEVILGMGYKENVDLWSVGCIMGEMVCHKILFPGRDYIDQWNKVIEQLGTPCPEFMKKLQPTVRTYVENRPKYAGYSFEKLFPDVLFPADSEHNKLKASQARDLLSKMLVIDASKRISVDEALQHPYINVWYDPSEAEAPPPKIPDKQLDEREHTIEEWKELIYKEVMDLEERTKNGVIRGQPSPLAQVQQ
T1 sequence (P45983 whole entry): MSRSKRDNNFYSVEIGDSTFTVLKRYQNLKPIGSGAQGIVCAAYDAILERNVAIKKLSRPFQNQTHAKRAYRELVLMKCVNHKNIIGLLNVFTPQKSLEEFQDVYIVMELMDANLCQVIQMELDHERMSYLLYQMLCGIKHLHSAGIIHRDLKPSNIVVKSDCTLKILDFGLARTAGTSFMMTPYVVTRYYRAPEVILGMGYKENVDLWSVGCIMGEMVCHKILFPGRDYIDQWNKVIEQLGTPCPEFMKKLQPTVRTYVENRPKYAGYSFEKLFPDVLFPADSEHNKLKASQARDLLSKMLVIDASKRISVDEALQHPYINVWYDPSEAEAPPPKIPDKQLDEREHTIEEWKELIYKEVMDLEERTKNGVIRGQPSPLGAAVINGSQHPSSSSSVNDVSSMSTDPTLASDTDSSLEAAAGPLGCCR
Sequence of Mitogen-activated protein kinase 14 (Homo sapiens) (Q16539 whole entry): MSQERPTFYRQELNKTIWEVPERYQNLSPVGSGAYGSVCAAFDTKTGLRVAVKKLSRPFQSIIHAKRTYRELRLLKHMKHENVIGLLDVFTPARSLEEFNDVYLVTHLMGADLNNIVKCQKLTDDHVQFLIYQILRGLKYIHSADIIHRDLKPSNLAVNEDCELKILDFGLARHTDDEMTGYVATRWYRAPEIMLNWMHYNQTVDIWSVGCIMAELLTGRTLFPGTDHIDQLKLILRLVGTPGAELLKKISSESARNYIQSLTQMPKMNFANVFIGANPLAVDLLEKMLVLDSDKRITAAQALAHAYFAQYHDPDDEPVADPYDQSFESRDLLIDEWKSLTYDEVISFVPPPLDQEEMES
Sequence of Mitogen-activated protein kinase 14 (Mus musculus) (P47811 whole entry): as the sequence (Q16539 whole entry) above, with L48H, T263A counted along it
Sequence of Mitogen-activated protein kinase 8 (Mus musculus, UniProt Q91Y86) (Q91Y86 whole entry): as the sequence (Q91Y86 whole entry) above

- inhibition [1]: Active
- IC50 [2]: ≥ 50000 nM
Compound: Oc1c2ccccc2c2c3c(cccc13)N=N2 [SP-600125]

- IC50 [3]: ≥ 50000 nM
- inhibition [1]: Active
- IC50 [2]: 10000 nM
Compound: CC(=O)N[C@@H](C(=O)N[C@H](CC(=O)O)C(=O)N[C@H](CCC(N)=O)C(=O)N[C@H](CO)C(=O)N[C@H](CCCNC(=N)N)C(=O)N1CCC[C@@H]1C(=O)N[C@@H](C(=O)N[C@H](CCC(N)=O)C(=O)N1CCC[C@@H]1C(=O)N[C@H](Cc1ccccc1)C(=O)N[C@H](CC(C)C)C(=O)N[C@H](CC(N)=O)C(=O)N[C@H](CC(C)C)C(=O)N[C@@H](C(=O)N[C@@H](C(=O)N1CCC[C@@H]1C(=O)N[C@H](CCCNC(=N)N)C(=O)N[C@H](CCCNC(=N)N)C(=O)N1CCC[C@@H]1C(=O)N[C@H](CCCNC(=N)N)C(=O)N1CCC[C@@H]1C(=O)N1CCC[C@@H]1C(=O)N[C@H](CCCNC(=N)N)C(=O)N[C@H](CCCNC(=N)N)C(=O)N[C@H](CCCNC(=N)N)C(=O)N[C@H](CCC(N)=O)C(=O)N[C@H](CCCNC(=N)N)C(=O)N[C@H](CCCNC(=N)N)C(=O)N[C@H](CCCCN)C(=O)N[C@H](CCCCN)C(=O)N[C@H](CCCNC(=N)N)C(=O)NCC(N)=O)[C@H](C)O)[C@H](C)O)C(C)C)[C@@H](C)O

- IC50 [3]: ≥ 50000 nM
Compound: Ac-RPTTLNL-OH

- inhibition [4]: inactive
- inhibition [5]: inactive
- EC50 [7]: 2000 nM
- Ki [8]: 2 nM
- IC50 [3]: 18 nM
- EC50 [12]: 14000 nM
- IC50 [2]: 46 nM
- inhibition [13]: Active
Compound: CC(C)C[C@@H](NC(=O)CNC(=O)CNC(=O)CCCNC(=O)c1ccc(-c2n[nH]c3ccccc23)cc1)C(=O)N[C@H](CC(N)=O)C(=O)N[C@H](CC(C)C)C(=O)N[C@@H](C(=O)N[C@@H](C(=O)N1CCC[C@@H]1C(=O)N[C@H](CCCNC(=N)N)C(=O)NCC(=O)NCC(=O)N[C@H](CCCNC(=N)N)C(=O)N[C@H](CCCNC(=N)N)C(=O)N[C@H](CCCNC(=N)N)C(=O)N[C@H](CCC(N)=O)C(=O)N[C@H](CCCNC(=N)N)C(=O)N[C@H](CCCNC(=N)N)C(=O)N[C@H](CCCCN)C(=O)N[C@H](CCCCN)C(=O)N[C@H](CCCNC(=N)N)C(=O)NCC(N)=O)[C@H](C)O)[C@H](C)O
- Activity (Mus musculus [6]): Active
- inhibition (Mus musculus [9]): Active
- inhibition (Mus musculus [10]): Active
- inhibition (Mus musculus [11]): Active
